Assay results reported in ChEMBL document CHEMBL4402603, “Structure-Activity Relationship of SPOP Inhibitors against Kidney Cancer” (J Med Chem, 2020).

Columns and labels:
[1] = molecular target: Speckle-type POZ protein (Homo sapiens) (UniProt O43791); assay: Binding affinity to recombinant N-terminal GST/His-tagged MATH binding domain SPOP (unknown origin) expressed in Escherichia coli BL21 (DE3) assessed as change in melting temperature at 10 fold compound incubated for 15 mins by nano differential scanning fluorimetry (reference value: -1.7 degreeC)
Chain of Speckle-type POZ protein (Homo sapiens) (O43791 whole entry, the tested form may be a part): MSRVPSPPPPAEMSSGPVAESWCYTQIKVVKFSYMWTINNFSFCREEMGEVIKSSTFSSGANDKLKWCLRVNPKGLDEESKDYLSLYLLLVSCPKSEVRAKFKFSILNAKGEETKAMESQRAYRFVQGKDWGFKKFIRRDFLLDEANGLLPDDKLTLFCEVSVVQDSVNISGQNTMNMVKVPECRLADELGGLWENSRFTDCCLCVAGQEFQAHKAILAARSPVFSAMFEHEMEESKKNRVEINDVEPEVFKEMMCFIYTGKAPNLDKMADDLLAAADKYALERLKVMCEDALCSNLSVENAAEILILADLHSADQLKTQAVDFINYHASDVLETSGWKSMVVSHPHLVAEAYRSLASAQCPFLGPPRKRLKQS

OS-RC-2 [2] = assay: Antiproliferative activity against human OS-RC2 cells assessed as reduction in cell viability at 30 uM incubated for 72 hrs by MTT assay relative to control; format: functional; settings: OS-RC-2, 72 h
How it was run: (§1)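 MTT read-out. Cells seeded at 1,000-2,200/well, grown 12 hr at 37 °C, then compound added for 72 hr. MTT for 4 hr, formazan dissolved in DMSO, absorbance at 490 nm. Untreated-cell OD taken as 100% proliferation; inhibition reported at 30 μM.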

[3] = molecular target: Speckle-type POZ protein (Homo sapiens) (UniProt O43791); assay: Binding affinity to recombinant N-terminal GST/His-tagged MATH binding domain SPOP (unknown origin) expressed in Escherichia coli BL21 (DE3) assessed as change in melting temperature at 20 fold compound incubated for 15 mins by nano differential scanning fluorimetry (reference value: -3.8 degreeC)
A498 [4] = assay: Antiproliferative activity against human A498 cells assessed as reduction in cell viability at 30 uM incubated for 72 hrs by MTT assay relative to control; format: functional; settings: A498, 72 h; how it was run: as §1
A498 [5] = assay: Antiproliferative activity against human A498 cells assessed as reduction in cell viability incubated for 72 hrs by MTT assay; format: functional, cell-based; settings: A498, 72 h
How it was run: (§2)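 MTT read-out. Cells seeded at 1,000-2,200/well, grown 12 hr at 37 °C before compound, then exposed 72 hr. MTT for 4 hr, formazan dissolved in DMSO, A490 read. Untreated cells = 100% proliferation. IC50 quantitated; mean ± SD, n = 3.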

OS-RC-2 [6] = assay: Antiproliferative activity against human OS-RC2 cells assessed as reduction in cell viability incubated for 72 hrs by MTT assay; format: functional, cell-based; settings: OS-RC-2, 72 h; how it was run: as §2

Compound | ΔTm [1] [°C] | inhibition at 30 µM (OS-RC-2 [2]) [%] | ΔTm [3] [°C] | inhibition at 30 µM (A498 [4]) [%] | IC50 (A498 [5]) [µM] | IC50 (OS-RC-2 [6]) [µM]
CCOC(=O)c1cc2c(=O)n3cccc(C)c3nc2n(-c2ccc(F)cc2)c1=N | 1.7 | 16 | 1.9 | 33 | – | –
Cc1cccn2c(=O)c3cc(C(=O)O)c(=N)n(Cc4ccco4)c3nc12 | – | 16 | – | 24 | – | –
CCOC(=O)c1cc2c(=O)n3cccc(C)c3nc2n(CCc2ccc(Cl)cc2)c1=N | 0.8 | 48 | 1.6 | 42 | – | –
CCOC(=O)c1cc2c(=O)n3cccc(C)c3nc2n(CCc2ccc(C)cc2)c1=N | 0.8 | 49 | 1.5 | 51 | – | –
O=C(O)c1cc2cccnc2n(CCc2ccccc2)c1=O | – | 24 | – | 33 | – | –
CCOC(=O)c1cc2cnccc2n(CCc2ccccc2)c1=O | – | 15 | – | 14 | – | –
C#CCn1c(=N)c(C(=O)NCCCN2CCOCC2)cc2c(=O)n3cccc(C)c3nc21 | – | 37 | – | 37 | – | –
Cc1cccn2c(=O)c3cc(C(=O)NCCN4CCOCC4)c(=N)n(CCc4cccs4)c3nc12 | 3.1 | 82 | 3.3 | 86 | – | –
Cc1cccn2c(=O)c3cc(C(=O)O)c(=N)n(CCc4cccs4)c3nc12 | – | 37 | – | 25 | – | –
CCOC(=O)c1cc2c(=O)n3cccc(C)c3nc2n(CCc2cccs2)c1=N | 4.9 | 49 | 5.3 | 38 | – | –
CCCn1c(=N)c(C(=O)NCCCN2CCOCC2)cc2c(=O)n3cccc(C)c3nc21 | – | 66 | – | 57 | 6.4 | 5.2
CCN(CC)CCn1c(=N)c(C(=O)NCCCN2CCOCC2)cc2c(=O)n3cccc(C)c3nc21 | – | 89 | – | 86 | 3.5 | 3.9
Cc1cccn2c(=O)c3cc(C(=O)NCCO)c(=N)n(CCc4cccs4)c3nc12 | – | 81 | – | 83 | – | –
CCN(CC)CCNC(=O)c1cc2cnccc2n(CCc2ccccc2)c1=O | – | 11 | – | 38 | – | –
Cc1cccn2c(=O)c3cc(C(=O)O)c(=N)n(Cc4ccccc4)c3nc12 | – | 32 | – | 20 | – | –
Cc1cccn2c(=O)c3cc(C(=O)NCCCN4CCOCC4)c(=N)n(-c4ccccc4)c3nc12 | – | 23 | – | 12 | – | –
Cc1cccn2c(=O)c3cc(C(=O)NCCCc4ccccc4)c(=N)n(CCc4cccs4)c3nc12 | 2.8 | 58 | 2.6 | 62 | – | –
Cc1ccc(CCn2c(=N)c(C(=O)O)cc3c(=O)n4cccc(C)c4nc32)cc1 | – | 31 | – | 51 | – | –
Cc1cccn2c(=O)c3cc(C(=O)O)c(=N)n(C(C)C)c3nc12 | – | 22 | – | 18 | – | –
N=c1c(C(=O)NCCCN2CCOCC2)cc2c(=O)n3ccccc3nc2n1CCc1cccs1 | – | 56 | – | 62 | – | –
Cc1cccn2c(=O)c3cc(C(=O)NCCCN4CCOCC4)c(=N)n(C)c3nc12 | – | 62 | – | 59 | – | –
CCOC(=O)c1cc2c(=O)n3cccc(C)c3nc2n(Cc2ccco2)c1=N | – | 56 | – | 59 | – | –
Cc1cccn2c(=O)c3cc(C(=O)NCCCN4CCOCC4)c(=N)n(CCN4CCOCC4)c3nc12 | – | 40 | – | 35 | – | –
Cc1cccn2c(=O)c3cc(C(=O)O)c(=N)n(-c4ccccc4)c3nc12 | – | 16 | – | 24 | – | –
CCOC(=O)c1cc2c(=O)n3cccc(C)c3nc2n(-c2ccccc2)c1=N | – | 10 | – | 51 | – | –
CCOC(=O)c1cc2cccnc2n(CCc2ccccc2)c1=O | – | 19 | – | 15 | – | –

Compound | ΔTm [1] [°C] | inhibition at 30 µM (OS-RC-2 [2]) [%] | ΔTm [3] [°C] | inhibition at 30 µM (A498 [4]) [%] | IC50 (A498 [5]) [µM] | IC50 (OS-RC-2 [6]) [µM]
Cc1ccn2c(=O)c3cc(C(=O)NCCCN4CCOCC4)c(=N)n(CCc4cccs4)c3nc2c1 | – | 77 | – | 75 | – | –
Cc1cccn2c(=O)c3cc(C(=O)NCCCN4CCOCC4)c(=N)n(C4CCCCC4)c3nc12 | – | 22 | – | 37 | – | –
Cc1cccn2c(=O)c3cc(C(=O)NCCCN4CCOCC4)c(=N)n(CCc4ccccc4F)c3nc12 | – | 74 | – | 61 | – | –
Cc1cccn2c(=O)c3cc(C(=O)NCCCN4CCOCC4)c(=N)n(CCOc4ccccc4)c3nc12 | – | 36 | – | 50 | – | –
Cc1cccn2c(=O)c3cc(C(=O)O)c(=N)n(CCc4ccccc4)c3nc12 | 2.3 | 28 | 3.7 | 13 | – | –
CCOC(=O)c1cc2c(=O)n3cccc(C)c3nc2n(CCc2ccccc2)c1=N | – | 20 | – | 24 | – | –
Cc1cccn2c(=O)c3cc(C(=O)O)c(=N)n(-c4ccc(F)cc4)c3nc12 | – | 33 | – | 18 | – | –
Cc1cccn2c(=O)c3cc(C(=O)NCCCN4CCOCC4)c(=N)n(CCc4c[nH]c5ccccc45)c3nc12 | – | 51 | – | 55 | – | –
Cc1cccn2c(=O)c3cc(C(=O)NCCCN4CCOCC4)c(=N)n(Cc4ccncc4)c3nc12 | – | 35 | – | 48 | – | –
O=C(NCCc1ccc(F)cc1)c1cc2cccnc2n(CCc2ccccc2)c1=O | – | 14 | – | 8 | – | –
Cc1cccn2c(=O)c3cc(C(=O)NCCCN4CCOCC4)c(=N)n(C(C)C)c3nc12 | – | 15 | – | 11 | – | –
Cc1cccn2c(=O)c3cc(C(=O)O)c(=N)n(CCc4ccc(Cl)cc4)c3nc12 | – | 30 | – | 57 | – | –
CCN(CC)CCNC(=O)c1cc2cccnc2n(CCc2ccccc2)c1=O | – | 30 | – | 13 | – | –
CCOC(=O)c1cc2c(=O)n3cccc(C)c3nc2n(Cc2ccccc2)c1=N | – | 26 | – | 24 | – | –
CCOC(=O)c1cc2c(=O)n3cccc(C)c3nc2n(C(C)C)c1=N | – | 23 | – | 27 | – | –
Cc1cccn2c(=O)c3cc(C(=O)NCc4ccccc4)c(=N)n(CCc4cccs4)c3nc12 | – | 50 | – | 60 | – | –
Cc1cccn2c(=O)c3cc(C(=O)NCC4CCCO4)c(=N)n(CCc4cccs4)c3nc12 (stereo not given) | – | 83 | – | 86 | – | –
O=C(NCCc1ccc(F)cc1)c1cc2cnccc2n(CCc2ccccc2)c1=O | – | 16 | – | 25 | – | –
Cc1cccn2c(=O)c3cc(C(=O)NCCCN4CCOCC4)c(=N)n(CCCN4CCOCC4)c3nc12 | – | 35 | – | 27 | – | –
Cc1cccn2c(=O)c3cc(C(=O)NCCCN4CCOCC4)c(=N)n(-c4ccc(Cl)cc4)c3nc12 | – | 38 | – | 17 | – | –
Cc1cccn2c(=O)c3cc(C(=O)NCCc4ccc(F)cc4)c(=N)n(CCc4cccs4)c3nc12 | – | 21 | – | 12 | – | –
O=C(O)c1cc2cnccc2n(CCc2ccccc2)c1=O | – | 15 | – | 21 | – | –
CCCn1c(=N)c(C(=O)O)cc2c(=O)n3cccc(C)c3nc21 | – | 29 | – | 21 | – | –
Cc1cccn2c(=O)c3cc(C(=O)NCCCN4CCOCC4)c(=N)n(Cc4ccccc4)c3nc12 | – | 46 | – | 58 | – | –
CCCn1c(=N)c(C(=O)OCC)cc2c(=O)n3cccc(C)c3nc21 | – | 35 | – | 38 | – | –
